From ChEMBL document CHEMBL1153427, “1-Sulfonyl-4-acylpiperazines as selective cannabinoid-1 receptor (CB1R) inverse agonists for the treatment of obesity” (J Med Chem, 2009)
pEC50, pIC50: −log10 of the molar value.

Experiments:
[1] = molecular target: T1, Cannabinoid receptor 1 (Homo sapiens, UniProt P21554); assay: Displacement of [3H]CP-55940 from human recombinant CB1R expressed in CHO cells; assay type: cell-based
How it was run: (§1)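 Radioligand competition used 0.5 nM [³H]CP55940 with recombinant human CB1R-CHO or CB2R-CHO membranes. Bound and free ligand were separated by filtration, and IC₅₀ came from nonlinear curve fitting.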

[2] = molecular target: Cannabinoid receptor 2 (Homo sapiens, UniProt P34972); assay: Displacement of [3H]CP-55940 from human recombinant CB2R expressed in CHO cells; assay type: cell-based; how it was run: as §1
Cannabinoid receptor 2, sequence (P34972 whole entry): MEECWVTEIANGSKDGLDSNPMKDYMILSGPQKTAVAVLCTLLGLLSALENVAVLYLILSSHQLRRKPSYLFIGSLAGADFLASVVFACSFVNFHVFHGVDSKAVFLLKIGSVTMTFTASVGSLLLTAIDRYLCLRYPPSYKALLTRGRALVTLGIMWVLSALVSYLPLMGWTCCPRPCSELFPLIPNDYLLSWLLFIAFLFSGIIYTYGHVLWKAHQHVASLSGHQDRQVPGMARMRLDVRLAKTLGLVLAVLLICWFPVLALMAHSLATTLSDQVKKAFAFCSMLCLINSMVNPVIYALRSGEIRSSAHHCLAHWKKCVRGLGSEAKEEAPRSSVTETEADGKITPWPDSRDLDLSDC

[3] = molecular target: T1, Cannabinoid receptor 1; assay: Inverse agonist activity at human recombinant CB1R expressed in CHO cells assessed as increase in forskolin-stimulated cAMP level; assay type: functional, cell-based
How it was run: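 Recombinant CB1R-CHO cells were incubated with test compound across a range of concentrations, plus forskolin and the phosphodiesterase inhibitor IBMX. Buffer was Earle's balanced salt solution with 5 mM MgCl₂, 10 mM HEPES pH 7.3 and 1 mg/mL BSA, for 30 min at room temperature, with cAMP read out.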

[4] = molecular target: Voltage-gated inwardly rectifying potassium channel KCNH2 (Homo sapiens, UniProt Q12809); assay: Inhibition of human ERG by MK-0499 binding assay
Voltage-gated inwardly rectifying potassium channel KCNH2, sequence (Q12809 whole entry): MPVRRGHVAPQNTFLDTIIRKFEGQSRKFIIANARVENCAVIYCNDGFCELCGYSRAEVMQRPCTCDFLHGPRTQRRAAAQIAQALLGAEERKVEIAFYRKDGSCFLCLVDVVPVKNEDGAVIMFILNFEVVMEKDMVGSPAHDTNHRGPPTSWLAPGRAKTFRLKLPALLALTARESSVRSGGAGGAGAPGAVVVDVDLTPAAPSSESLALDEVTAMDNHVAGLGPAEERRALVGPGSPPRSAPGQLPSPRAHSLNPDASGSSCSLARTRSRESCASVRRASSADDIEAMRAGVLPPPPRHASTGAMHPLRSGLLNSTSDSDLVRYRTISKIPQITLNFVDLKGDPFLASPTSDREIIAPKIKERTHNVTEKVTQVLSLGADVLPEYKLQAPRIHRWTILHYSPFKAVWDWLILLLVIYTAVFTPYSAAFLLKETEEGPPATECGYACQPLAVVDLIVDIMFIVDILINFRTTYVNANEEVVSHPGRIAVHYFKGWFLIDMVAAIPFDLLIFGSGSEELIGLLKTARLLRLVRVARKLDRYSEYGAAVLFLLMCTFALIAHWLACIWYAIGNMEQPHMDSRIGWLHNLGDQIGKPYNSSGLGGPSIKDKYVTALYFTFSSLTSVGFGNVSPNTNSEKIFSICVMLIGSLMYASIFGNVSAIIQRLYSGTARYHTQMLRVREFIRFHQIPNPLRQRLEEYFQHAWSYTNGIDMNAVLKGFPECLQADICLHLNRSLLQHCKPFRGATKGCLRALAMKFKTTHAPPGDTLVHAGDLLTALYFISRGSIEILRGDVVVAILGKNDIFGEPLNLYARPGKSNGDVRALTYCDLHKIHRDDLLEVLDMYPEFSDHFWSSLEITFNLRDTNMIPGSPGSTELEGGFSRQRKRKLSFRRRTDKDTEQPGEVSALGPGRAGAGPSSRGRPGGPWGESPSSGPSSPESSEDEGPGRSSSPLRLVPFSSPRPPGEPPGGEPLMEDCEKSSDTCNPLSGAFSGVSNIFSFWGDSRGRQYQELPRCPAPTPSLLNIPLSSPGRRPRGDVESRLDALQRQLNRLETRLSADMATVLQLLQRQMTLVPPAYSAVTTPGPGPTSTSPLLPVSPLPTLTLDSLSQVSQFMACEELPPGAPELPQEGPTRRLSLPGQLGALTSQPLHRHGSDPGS

T1 sequence (P21554 whole entry): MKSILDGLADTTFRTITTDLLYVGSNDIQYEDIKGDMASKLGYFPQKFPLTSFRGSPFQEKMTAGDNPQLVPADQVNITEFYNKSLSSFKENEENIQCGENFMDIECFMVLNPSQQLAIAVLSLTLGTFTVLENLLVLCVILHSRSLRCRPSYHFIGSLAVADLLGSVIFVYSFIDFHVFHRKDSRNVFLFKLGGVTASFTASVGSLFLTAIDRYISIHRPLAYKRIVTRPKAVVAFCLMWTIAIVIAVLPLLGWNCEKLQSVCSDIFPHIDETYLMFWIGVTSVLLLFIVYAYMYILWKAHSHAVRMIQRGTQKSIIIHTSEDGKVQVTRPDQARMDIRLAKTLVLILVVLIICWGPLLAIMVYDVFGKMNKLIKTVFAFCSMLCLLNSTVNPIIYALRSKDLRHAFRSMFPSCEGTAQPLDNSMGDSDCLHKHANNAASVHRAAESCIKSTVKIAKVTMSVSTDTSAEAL

SMILES | pIC50 [1] | pIC50 [2] | pEC50 [3] | pIC50 [4]
O=C(C1CC1)N1CCN(S(=O)(=O)c2c(Cl)cc(Cl)cc2Cl)CC1 | 5.01 |  | 5.82 | 
O=C(C1CC1)N1CCN(S(=O)(=O)c2cc(Cl)ccc2Cl)CC1 | 5.19 |  | 7.05 | 
O=C(Cc1ccccn1)N1CCN(S(=O)(=O)c2cc(Cl)cc(Cl)c2)CC1 | 5.52 |  | 7.40 | 
CN(C)C(=O)Oc1cc(C(F)(F)F)cc(S(=O)(=O)N2CCN(C(=O)[C@@H]3C[C@H]3c3ccc(C(F)(F)F)cc3)CC2)c1 | 8.70 |  |  | 
O=C(C1CCCCC1)N1C2CC1CN(S(=O)(=O)c1cccc3ccccc13)C2 | < 5.00 |  | 6.05 | 
O=C(C1CCCCC1)N1CCN(S(=O)(=O)c2cc(C(F)(F)F)cc(C(F)(F)F)c2)CC1 |  | < 5.00 | 9.00 | 
O=C([C@@H]1C[C@H]1c1ccc(C(F)(F)F)cc1)N1CCN(S(=O)(=O)c2cc(-c3n[nH]c(=O)[nH]3)cc(C(F)(F)F)c2)CC1 | 6.40 | < 5.00 |  | 
O=C(C1CCCCC1)N1CCN(S(=O)(=O)c2cccc3ccccc23)CC1C(F)(F)F (configuration not stated) | 6.54 |  | 8.60 | 
O=C(C1CCCCC1)N1CCN(S(=O)(=O)c2cc(Cl)cc(Cl)c2)CC1 |  | < 5.00 | 9.30 | 
O=C(Cc1ccccc1C(F)(F)F)N1CCN(S(=O)(=O)c2cc(Cl)cc(Cl)c2)CC1 | 6.33 |  | 8.66 | 
O=C(Cc1ccc(C(F)(F)F)cc1)N1CC(NS(=O)(=O)c2cc(C(F)(F)F)cc(C(F)(F)F)c2)C1 | < 5.00 |  | < 5.00 | 
O=C(C1CCCCC1)N1CCN(S(=O)(=O)c2cccc(C(F)(F)F)c2)CC1 | 5.38 |  | < 5.00 | 
O=C(C1CCCCC1)N1CCN(S(=O)(=O)c2cccc3ccccc23)CC1c1ccccc1 (configuration not stated) | 5.05 |  | 6.22 | 
O=C(c1ccccc1)N1CCN(S(=O)(=O)c2cc(C(F)(F)F)cc(C(F)(F)F)c2)CC1 | < 5.00 |  | < 5.00 | 
CC1(C)CN(S(=O)(=O)c2cccc3ccccc23)CCN1C(=O)C1CCCCC1 | 6.15 |  | 9.22 | 
O=C(Cc1ccccc1)N1CCN(S(=O)(=O)c2cc(Cl)cc(Cl)c2)CC1 | 6.10 |  | 8.70 | 
CC1CN(S(=O)(=O)c2cccc3ccccc23)CCN1C(=O)C1CCCCC1 (configuration not stated) | 6.51 |  | 8.15 | 
CC(C(=O)N1CCN(S(=O)(=O)c2cc(Cl)cc(Cl)c2)CC1)c1ccc(C(F)(F)F)cc1 (stereo in doubt; 20b) | 6.40 |  | 7.96 | 
O=C(C1CCCCC1)N1C2CCC1CN(S(=O)(=O)c1cccc3ccccc13)C2 | 5.51 |  | 6.52 | 
CC1CN(C(=O)C2CCCCC2)CCN1S(=O)(=O)c1cccc2ccccc12 (configuration not stated) | 5.33 |  | 6.74 | 
C[C@@H]1CN(S(=O)(=O)c2cccc3ccccc23)C[C@H](C)N1C(=O)C1CCCCC1 | 5.55 |  | 8.10 | 
O=C(C1CC1)N1CCN(S(=O)(=O)c2cc(Cl)cc(Cl)c2)CC1 | 6.11 |  | 8.30 | 
O=C(Cc1ccc(C(F)(F)F)cc1)N1CCN(S(=O)(=O)c2cc(C(F)(F)F)cc(C(F)(F)F)c2)C1 | < 5.00 |  | < 5.00 | 
N#Cc1ccc(CC(=O)N2CCN(S(=O)(=O)c3cc(Cl)cc(Cl)c3)CC2)cc1 |  |  | 9.30 | 
O=C(C1CC1)N1CCN(S(=O)(=O)c2cc(Cl)c(Cl)cc2Cl)CC1 | 5.01 |  | 5.82 | 
O=C(C1CC1)N1CCN(S(=O)(=O)c2c(Cl)cccc2Cl)CC1 | 5.01 |  | 5.82 | 
O=C(Cc1ccc(C(F)(F)F)cc1)NC1CN(S(=O)(=O)c2cc(C(F)(F)F)cc(C(F)(F)F)c2)C1 | < 5.00 |  | < 5.00 | 
O=C(C1CC1)N1CCN(S(=O)(=O)c2ccc(Cl)cc2)CC1 | 5.46 |  | < 5.00 | 

More lines, main results first:

pIC50 [1] | pIC50 [2] | pEC50 [3] | SMILES | pIC50 [4]
7.30 | < 5.00 |  | O=C([C@@H]1C[C@H]1c1ccc(C(F)(F)F)cc1)N1CCN(S(=O)(=O)c2cc(-n3ccnn3)cc(C(F)(F)F)c2)CC1 | 
6.40 | < 5.00 |  | Nc1nnc(-c2cc(C(F)(F)F)cc(S(=O)(=O)N3CCN(C(=O)[C@@H]4C[C@H]4c4ccc(C(F)(F)F)cc4)CC3)c2)o1 | 
9.22 | < 5.00 |  | O=C([C@@H]1C[C@H]1c1ccc(C(F)(F)F)cc1)N1CCN(S(=O)(=O)c2cc(-n3nccn3)cc(C(F)(F)F)c2)CC1 | 
8.10 |  |  | CCOC(=O)Oc1cc(C(F)(F)F)cc(S(=O)(=O)N2CCN(C(=O)[C@@H]3C[C@H]3c3ccc(C(F)(F)F)cc3)CC2)c1 | 
9.52 | < 5.00 |  | O=C([C@@H]1C[C@H]1c1ccc(C(F)(F)F)cc1)N1CCN(S(=O)(=O)c2cc(-c3ncon3)cc(C(F)(F)F)c2)CC1 | 
6.40 | < 5.00 | 8.96 | Cc1cc(C)cc(S(=O)(=O)N2CCN(C(=O)C3CCCCC3)CC2)c1 | 
8.30 | < 5.00 |  | O=C([C@@H]1C[C@H]1c1ccc(C(F)(F)F)cc1)N1CCN(S(=O)(=O)c2cc(C(F)(F)F)cc(C(F)(F)CO)c2)CC1 | 
9.30 |  |  | COc1cc(C(F)(F)F)cc(S(=O)(=O)N2CCN(C(=O)[C@@H]3C[C@H]3c3ccc(C(F)(F)F)cc3)CC2)c1 | 
7.70 |  | 8.82 | CC(C(=O)N1CCN(S(=O)(=O)c2cc(Cl)cc(Cl)c2)CC1)c1ccc(C(F)(F)F)cc1 (stereo in doubt; 20a) | 
8.22 | < 5.00 | 9.00 | O=C(Cc1ccc(C(F)(F)F)cc1)N1CCN(S(=O)(=O)c2cc(Br)cc(C(F)(F)F)c2)CC1 | 
7.02 | < 5.00 | 9.22 | O=C(C1CCCCC1)N1CCN(S(=O)(=O)c2cccc3ccccc23)CC1 | 
8.30 | < 5.00 | 9.00 | O=C(Cc1ccc(C(F)(F)F)cc1)N1CCN(S(=O)(=O)c2cc(C(F)(F)F)cc(C(F)(F)F)c2)CC1 | 
8.30 | < 5.00 | 9.00 | COC(=O)c1cc(C(F)(F)F)cc(S(=O)(=O)N2CCN(C(=O)Cc3ccc(C(F)(F)F)cc3)CC2)c1 | 
9.52 |  |  | CC(C)Oc1cc(C(F)(F)F)cc(S(=O)(=O)N2CCN(C(=O)[C@@H]3C[C@H]3c3ccc(C(F)(F)F)cc3)CC2)c1 | 
7.00 | < 5.00 |  | O=C([C@@H]1C[C@H]1c1ccc(C(F)(F)F)cc1)N1CCN(S(=O)(=O)c2cc(-c3n[nH]c(=O)o3)cc(C(F)(F)F)c2)CC1 | 
8.10 | < 5.00 |  | CC(C)(O)c1cc(C(F)(F)F)cc(S(=O)(=O)N2CCN(C(=O)[C@@H]3C[C@H]3c3ccc(C(F)(F)F)cc3)CC2)c1 | 
6.70 | < 5.00 | 8.22 | O=C(C1CCCCC1)N1CCN(S(=O)(=O)c2cccc(-c3ccccc3)c2)CC1 | 

pIC50 [1] | pIC50 [2] | pEC50 [3] | SMILES | pIC50 [4]
8.00 | < 5.00 |  | O=C1CSC(c2cc(C(F)(F)F)cc(S(=O)(=O)N3CCN(C(=O)[C@@H]4C[C@H]4c4ccc(C(F)(F)F)cc4)CC3)c2)=N1 | 
8.05 | < 5.00 |  | O=C([C@@H]1C[C@H]1c1ccc(C(F)(F)F)cc1)N1CCN(S(=O)(=O)c2cc(-c3cn[nH]c3)cc(C(F)(F)F)c2)CC1 | 
8.10 |  |  | CC(C)(C)C(=O)Oc1cc(C(F)(F)F)cc(S(=O)(=O)N2CCN(C(=O)[C@@H]3C[C@H]3c3ccc(C(F)(F)F)cc3)CC2)c1 | 
7.70 | < 5.00 |  | Cc1[nH]ncc1-c1cc(C(F)(F)F)cc(S(=O)(=O)N2CCN(C(=O)[C@@H]3C[C@H]3c3ccc(C(F)(F)F)cc3)CC2)c1 | 
9.15 | < 5.00 |  | O=C([C@@H]1C[C@H]1c1ccc(C(F)(F)F)cc1)N1CCN(S(=O)(=O)c2cc(-n3cccn3)cc(C(F)(F)F)c2)CC1 | 
8.40 | < 5.00 |  | O=C([C@@H]1C[C@H]1c1ccc(C(F)(F)F)cc1)N1CCN(S(=O)(=O)c2cc(CCO)cc(C(F)(F)F)c2)CC1 | 6.05
8.00 | < 5.00 |  | Cc1nnc(-c2cc(C(F)(F)F)cc(S(=O)(=O)N3CCN(C(=O)[C@@H]4C[C@H]4c4ccc(C(F)(F)F)cc4)CC3)c2)[nH]1 | 
6.66 |  | 9.52 | CC(C(=O)N1CCN(S(=O)(=O)c2cc(Cl)cc(Cl)c2)CC1)c1ccccc1 (racemic) | 
8.52 | < 5.00 |  | O=C([C@@H]1C[C@H]1c1ccc(C(F)(F)F)cc1)N1CCN(S(=O)(=O)c2cc(-c3c[nH]nn3)cc(C(F)(F)F)c2)CC1 | 
8.15 | < 5.00 |  | O=C([C@@H]1C[C@H]1c1ccc(C(F)(F)F)cc1)N1CCN(S(=O)(=O)c2cc(-n3cncn3)cc(C(F)(F)F)c2)CC1 | 
7.80 |  | 9.30 | O=C(Cc1ccc(C(F)(F)F)cc1)N1CCN(S(=O)(=O)c2cc(Cl)cc(Cl)c2)CC1 | 
6.70 | < 5.00 |  | O=C([C@@H]1C[C@H]1c1ccc(C(F)(F)F)cc1)N1CCN(S(=O)(=O)c2cc(-c3noc(=O)[nH]3)cc(C(F)(F)F)c2)CC1 | 
7.59 |  | 9.30 | O=C(CCc1ccc(C(F)(F)F)cc1)N1CCN(S(=O)(=O)c2cc(Cl)cc(Cl)c2)CC1 | 
8.22 |  |  | O=C([C@@H]1C[C@H]1c1ccc(C(F)(F)F)cc1)N1CCN(S(=O)(=O)c2cc(O)cc(C(F)(F)F)c2)CC1 | 
6.82 |  | 8.34 | O=C(Cc1cccc(C(F)(F)F)c1)N1CCN(S(=O)(=O)c2cc(Cl)cc(Cl)c2)CC1 | 
6.64 |  | 8.55 | CC(C)(C(=O)N1CCN(S(=O)(=O)c2cc(Cl)cc(Cl)c2)CC1)c1ccccc1 | 
